# Calls of active or inactive are those of the source. The rule behind the calls is not given here.
# Experiments:
# A-431 = assay: Synergistic antiproliferative activity against human A-431 cells assessed as combination index at ED75 measured after 72 hrs in presence of erlotinib by celltiter-glo assay; format: functional
# How it was run: (§1)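 Cells were seeded at 2–3 × 10³ per well in RPMI 1640 with 10% FBS. At 24 h, MK-2206 and the partner drug were added simultaneously at constant concentration ratios spanning each agent's IC₅₀, for 72 h. Growth was read as cellular ATP by CellTiter-Glo. CI was taken from median-effect plots of each agent alone and in combination (Chou–Talalay), at ED₅₀, ED₇₅ and ED₉₀.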
# NCI-H358 = assay: Synergistic antiproliferative activity against human NCI-H358 cells assessed as combination index at ED75 measured after 72 hrs in presence of erlotinib by celltiter-glo assay; format: functional
# NCI-H1299 = assay: Synergistic antiproliferative activity against human NCI-H1299 cells assessed as combination index at ED75 measured after 72 hrs in presence of erlotinib by celltiter-glo assay; format: functional
# NCI-H460 [1] = assay: Synergistic antiproliferative activity against human NCI-H460 cells assessed as combination index at ED90 measured after 72 hrs in presence of erlotinib by celltiter-glo assay; format: functional
# [2] = biological target: RAC-alpha serine/threonine-protein kinase (Homo sapiens) (UniProt P31749); assay: Inhibition of AKT in human HCC827 cells assessed as reduction in AKT phosphorylation at S473 residue at 5 umol/L measured after 5 hrs by Western blot analysis; format: cell-based; conditions: dose 5.0 µmol/L
# [3] = biological target: RAC-alpha serine/threonine-protein kinase (Homo sapiens) (UniProt P31749); assay: Inhibition of AKT in human HCC827 cells assessed as reduction in GSK3alpha/beta phosphorylation at S21/S9 residues at 5 umol/L measured after 5 hrs in presence of erlotinib by Western blot analysis; format: cell-based; conditions: dose 5.0 µmol/L
# [4] = In vivo inhibition of ERK phosphorylation at T202/Y204 residues in human NCI-H292 cells xenografted mouse at 120 mg/kg, po administered as single dose 2 hrs post-erlotinib treatment measured after 12 hrs by Western blot analysis relative to control; format: functional
# Mus musculus = assay: In vivo inhibition of AKT in human NCI-H292 cells xenografted mouse at 120 mg/kg, po administered as single dose measured after 12 hrs by immunoprecipitation assay; format: functional, organism-based
# MDA-MB-468 [5] = assay: Synergistic antiproliferative activity against human MDA-MB-468 cells assessed as combination index at ED75 treated 24 hrs prior to lapatinib and measured after 72 hrs by celltiter-glo assay; format: functional; conditions: time 96 hrs
# NCI-N87 = assay: Synergistic antiproliferative activity against human NCI-N87 cells assessed as combination index at ED75 treated 24 hrs prior to lapatinib and measured after 72 hrs by celltiter-glo assay; format: functional; conditions: time 96 hrs
# MDA-MB-468 [6] = assay: Synergistic antiproliferative activity against human MDA-MB-468 cells assessed as combination index at ED75 measured after 96 hrs in presence of lapatinib by celltiter-glo assay; format: functional
# HCC1954 = assay: Synergistic antiproliferative activity against human HCC1954 cells assessed as combination index at ED75 measured after 96 hrs in presence of lapatinib by celltiter-glo assay; format: functional
# SK-OV-3 = assay: Synergistic antiproliferative activity against human SK-OV-3 cells assessed as combination index at ED90 treated 24 hrs prior to lapatinib and measured after 72 hrs by celltiter-glo assay; format: functional; conditions: time 96 hrs
# [7] = biological target: RAC-alpha serine/threonine-protein kinase (Homo sapiens) (UniProt P31749); assay: Inhibition of AKT in human HCC70 cells assessed as reduction in S6 phosphorylation at S240/S244 residues at 1 umol/L measured after 3 to 24 hrs in presence of lapatinib by Western blot analysis; format: cell-based; conditions: dose 1.0 µmol/L, time 3-24 hrs
# How it was run: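 HCC70 cells at ~70% confluence were exposed to 10 µmol/L lapatinib, 1 µmol/L MK-2206, or both, for 0, 3, 6, 12 or 24 h. Lysates were prepared in Triton X-100/Tris buffer (pH 7.5) with protease and phosphatase inhibitors. Immunoblots after SDS-PAGE and nitrocellulose transfer were probed for pAkt and pS6.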
# BT-474 [8] = assay: Synergistic antiproliferative activity against human BT-474 cells assessed as combination index at ED50 measured after 72 hrs in presence of docetaxel by celltiter-glo assay; format: functional
# How it was run: (§2)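 Cells grown in RPMI 1640 with 10% heat-inactivated FBS at 37°C, 5% CO₂. Seeded at 2 to 3 × 10³ per well; drugs added 24 h later. […] Viability read as cellular ATP by CellTiter-Glo. CI calculated by Chou–Talalay from median-effect plots at ED50, ED75 and ED90.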
# BT-474 [9] = assay: Synergistic antiproliferative activity against docetaxel pretreated human BT-474 cells assessed as combination index at ED50 measured after 72 hrs by celltiter-glo assay; format: functional
# BT-474 [10] = assay: Synergistic antiproliferative activity against docetaxel pretreated human BT-474 cells assessed as combination index at ED75 measured after 72 hrs by celltiter-glo assay; format: functional
# ZR-75-1 = assay: Synergistic antiproliferative activity against human ZR-75-1 cells assessed as combination index at ED50 measured after 72 hrs in presence of docetaxel by celltiter-glo assay; format: functional
# MDA-MB-468 [11] = assay: Synergistic antiproliferative activity against human MDA-MB-468 cells assessed as combination index at ED50 measured after 72 hrs in presence of docetaxel by celltiter-glo assay; format: functional; how it was run: as §2
# A2780 [12] = assay: Synergistic antiproliferative activity against human A2780 cells assessed as combination index at ED50 measured after 72 hrs in presence of camptothecin by celltiter-glo assay; format: functional; how it was run: as §1
# NCI-H460 [13] = assay: Synergistic antiproliferative activity against human NCI-H460 cells assessed as combination index at ED75 measured after 72 hrs in presence of doxorubicin by celltiter-glo assay; format: functional
# A2780 [14] = assay: Cell cycle arrest in human A2780 cells assessed as increase in accumulation of cells at sub-G1 phase measured after 72 hrs in presence of doxorubicin by propidium iodide staining based flow cytometry; format: functional
# [15] = Toxicity in human NCI-H460 cells xenografted CD1 nude mouse assessed as body weight loss at 120 mg/kg, po administered 3 times per week for 2 weeks measured on day 14 to 16 in presence of carboplatin; format: organism-based; conditions: in vivo, 336 h, time 14-16 day
# How it was run: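 NCI-H460 cells in 50% Matrigel/PBS injected s.c. into flank of CD1-nude mice; randomized at mean tumour 0.2 cm³ (n = 5). MK-2206 in 30% Captisol, 120 mg/kg p.o. days 0, 2, 4, 7, 9, 11. Carboplatin 50 mg/kg i.v. in saline days 0 and 7 (from day 12 after implant), or gemcitabine 100 mg/kg i.v. in saline days 0 and 7 (from day 8). Body weight monitored.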
# UMC-11 [16] = assay: Induction of apoptosis in human UMC-11 cells assessed as fold induction of capsase-3/7 activity measured after 24 to 48 hrs in presence of carboplatin by caspase-glo 3/7 assay; format: functional; conditions: time 24-48 hrs
# UMC-11 [17] = assay: Induction of apoptosis in human UMC-11 cells assessed as fold induction of capsase-3/7 activity measured after 24 to 48 hrs in presence of gemcitabine by caspase-glo 3/7 assay; format: functional; conditions: time 24-48 hrs
# [18] = biological target: RAC-alpha serine/threonine-protein kinase (Homo sapiens) (UniProt P31749); assay: Inhibition of AKT phosphorylation at S473 residue in human NCI-H1993 cells at 3 umol/L measured after 4 to 24 hrs in presence of gemcitabine by MSD assay; conditions: time 4-24 hrs
# Sequence of RAC-alpha serine/threonine-protein kinase (Homo sapiens) (P31749 whole entry): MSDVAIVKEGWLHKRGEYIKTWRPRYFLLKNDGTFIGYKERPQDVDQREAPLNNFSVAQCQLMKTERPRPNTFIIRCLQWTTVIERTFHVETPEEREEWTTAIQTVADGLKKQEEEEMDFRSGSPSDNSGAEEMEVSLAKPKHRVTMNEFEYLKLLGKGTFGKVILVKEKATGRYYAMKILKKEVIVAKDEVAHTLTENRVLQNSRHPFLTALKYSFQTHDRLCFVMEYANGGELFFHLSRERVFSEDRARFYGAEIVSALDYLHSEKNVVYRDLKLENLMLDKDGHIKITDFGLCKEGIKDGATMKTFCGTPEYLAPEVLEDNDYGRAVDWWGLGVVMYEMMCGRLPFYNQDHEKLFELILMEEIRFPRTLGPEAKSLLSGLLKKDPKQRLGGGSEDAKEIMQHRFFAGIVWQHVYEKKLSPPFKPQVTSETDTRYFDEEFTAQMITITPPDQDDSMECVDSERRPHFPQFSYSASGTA
structure (smiles),measurement,setting,value
Cl.NC1(c2ccc(-c3nc4ccn5c(=O)[nH]nc5c4cc3-c3ccccc3)cc2)CCC1,CI75,A-431,0.21
same,CI75,NCI-H358,0.19
same,CI75,NCI-H1299,0.31
same,CI90,NCI-H460 [1],0.17
same,inhibition,[2],Active
same,inhibition,[3],Active
same,inhibition in vivo at 120 mg/kg,[4],53.5%
same,inhibition,Mus musculus,Active
same,CI75,MDA-MB-468 [5],0.18
same,CI75,NCI-N87,0.18
same,CI75,MDA-MB-468 [6],0.18
same,CI75,HCC1954,0.18
same,CI90,SK-OV-3,0.18
same,inhibition,[7],Active
same,CI50,BT-474 [8],1
same,CI50,BT-474 [9],0.8
same,CI75,BT-474 [10],0.5
same,CI50,ZR-75-1,0.1
same,CI50,MDA-MB-468 [11],0.9
same,CI50,A2780 [12],0.56
same,CI75,NCI-H460 [13],0.18
same,Activity,A2780 [14],Dose-Dependent Effect
same,Activity,[15],Non-Toxic
same,fold change (FC),UMC-11 [16],1.1
same,fold change (FC),UMC-11 [17],1.2
same,inhibition,[18],Active

# Reference: ChEMBL document CHEMBL5705892, “MK-2206, an allosteric Akt inhibitor, enhances antitumor efficacy by standard chemotherapeutic agents or molecular targeted drugs in vitro and in vivo” (Mol Cancer Ther, 2010)
